ChEMBL document CHEMBL1128256, “Synthesis, biological evaluation, and structure analysis of a series of new 1,5-anhydrohexitol nucleosides” (J Med Chem, 1995)
Values after ≈ are worked out from the molar mass of the structure shown.

What was measured:
E6SM [1] = experiment: Tested for the minimum inhibitory concentration required to reduce herpes simplex virus type 2 (HSV-2) strain G induced cytopathogenicity by 50%; type: functional; details: Homo sapiens
In short: (§1)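 Inhibition of virus-induced cytopathogenicity in human embryonic skin-muscle (E6SM) fibroblasts seeded in 96-well trays. Viruses were HSV-1 (KOS, F, McIntyre), TK- HSV-1 B2006, TK-/TK+ HSV-1 clinical isolate VMW-1837 and HSV-2 (G, 196, Lyons). […] MCC is the lowest concentration giving microscopically detectable alteration of normal cell morphology; highest concentration tested was 400 µg/mL.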

HEL [2] = experiment: Tested for the cytotoxic concentration, required to reduce cell growth by 50% in human embryonic lung (HEL) cells; type: functional
In short: (§2)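 Virus plaque formation assay in human embryonic lung (HEL) cells seeded in 96-well trays. Targets were TK+ VZV (Oka, YS), TK- VZV (07/1, YS/R) and CMV (AD169, Davis). Value is the concentration that reduces plaque number by 50%. Cytotoxicity in HEL cells was taken as the concentration that reduces cell growth by 50%.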

HEL [3] = experiment: Tested for the inhibitory concentration required to reduce thymidine kinase deficient Varicella-Zoster virus (TK-VZV) strain YS/R plaque formation by 50%; type: functional, cell-based; details: Homo sapiens; in short: as §2
E6SM [4] = experiment: Tested for the minimum inhibitory concentration required to reduce thymidine kinase deficient herpes simplex virus type 1 (TK-HSV-1) strain B2006 induced cytopathogenicity by 50%; type: functional; details: Homo sapiens; in short: as §1
HEL [5] = experiment: Tested for the inhibitory concentration required to reduce cytomegalovirus (CMV) strain Davis plaque formation by 50%; type: functional, cell-based; details: Homo sapiens; in short: as §2
E6SM [6] = experiment: Tested for the minimum inhibitory concentration required to reduce vaccinia virus(VV) induced cytopathogenicity by 50%; type: functional; details: Homo sapiens
E6SM [7] = experiment: Tested for the minimum cytotoxic concentration required to cause a microscopically detectable alteration of normal cell morphology in human embryonic skin muscle (E6SM) fibroblast cell cultures; type: functional
In short: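 Cytotoxicity in human embryonic skin-muscle (E6SM) fibroblasts seeded in 96-well trays, scored microscopically as altered normal cell morphology. Tested up to 400 µg/mL.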

HEL [8] = experiment: Tested for the inhibitory concentration required to reduce TK+ Varicella-Zoster virus (TK+VZV) strain YS plaque formation by 50%; type: functional, cell-based; details: Homo sapiens; in short: as §2
HEL [9] = experiment: Tested for the inhibitory concentration required to reduce TK+ Varicella-Zoster virus (TK+VZV) strain OKA plaque formation by 50%; type: functional, cell-based; details: Homo sapiens; in short: as §2
HEL [10] = experiment: Tested for the inhibitory concentration required to reduce cytomegalovirus (CMV) strain AD-169 plaque formation by 50%; type: functional, cell-based; details: Homo sapiens; in short: as §2
HEL [11] = experiment: Tested for the inhibitory concentration required to reduce thymidine kinase deficient Varicella-Zoster virus (TK-VZV) strain 07/1 plaque formation by 50%; type: functional, cell-based; details: Homo sapiens; in short: as §2
E6SM [12] = experiment: Tested for the minimum inhibitory concentration required to reduce vesicular stomatitis virus(VSV) induced cytopathogenicity by 50%; type: functional; details: Homo sapiens
E6SM [13] = experiment: Tested for the minimum inhibitory concentration required to reduce herpes simplex virus type 1 (HSV-1) strain KOS induced cytopathogenicity by 50%; type: functional; details: Homo sapiens; in short: as §1
E6SM [14] = experiment: Tested for the minimum inhibitory concentration required to reduce herpes simplex virus type 1 (TK/ TK+HSV-1) strain VMW-1837 induced cytopathogenicity by 50%; type: functional; details: Homo sapiens; in short: as §1
E6SM [15] = experiment: Tested for the minimum inhibitory concentration required to reduce herpes simplex virus type 1 (TK- / TK+ HSV-1) strain VMW-1837 induced cytopathogenicity by 50%.; type: functional; details: Homo sapiens; in short: as §1
HEL [16] = experiment: Tested for the inhibitory concentration required to reduce thymidine kinase deficient Varicella-Zoster virus (TK- VZV) strain 07/1 plaque formation by 50%.; type: functional, cell-based; details: Homo sapiens
HEL [17] = experiment: Tested for the inhibitory concentration required to reduce cytomegalovirus (CMV) strain AD-169 plaque formation by 50%.; type: functional, cell-based; details: Homo sapiens; in short: as §2
E6SM [18] = experiment: Tested for the minimum cytotoxic concentration required to cause a microscopically detectable alteration of normal cell morphology in human embryonic skin muscle (E6SM) fibroblast cell cultures.; type: functional; in short: as §1
E6SM [19] = experiment: Tested for the minimum inhibitory concentration required to reduce herpes simplex virus type 1 (HSV-1) strain F induced cytopathogenicity by 50%.; type: functional; details: Homo sapiens; in short: as §1
E6SM [20] = experiment: Tested for the minimum inhibitory concentration required to reduce thymidine kinase deficient herpes simplex virus type 1 (TK- HSV-1) strain B2006 induced cytopathogenicity by 50%.; type: functional; details: Homo sapiens; in short: as §1
E6SM [21] = experiment: Tested for the minimum inhibitory concentration required to reduce herpes simplex virus type 2 (HSV-2) strain G induced cytopathogenicity by 50%.; type: functional; details: Homo sapiens; in short: as §1
E6SM [22] = experiment: Tested for the minimum inhibitory concentration required to reduce herpes simplex virus type 1 (HSV-1) strain McIntyre induced cytopathogenicity by 50%.; type: functional; details: Homo sapiens; in short: as §1
E6SM [23] = experiment: Tested for the minimum inhibitory concentration required to reduce herpes simplex virus type 1 (HSV-1) strain KOS induced cytopathogenicity by 50%.; type: functional; details: Homo sapiens; in short: as §1
E6SM [24] = experiment: (§3) Tested for the minimum inhibitory concentration required to reduce herpes simplex virus type 2 (HSV-2) strain 196 induced cytopathogenicity by 50%.; type: functional; details: Homo sapiens
E6SM [25] = experiment: Tested for the minimum inhibitory concentration required to reduce vaccinia virus(VV) induced cytopathogenicity by 50%.; type: functional; details: Homo sapiens
HEL [26] = experiment: Tested for the inhibitory concentration required to reduce TK+ Varicella-Zoster virus (TK+ VZV) strain OKA plaque formation by 50%.; type: functional, cell-based; details: Homo sapiens
E6SM [27] = experiment: Tested for the minimum inhibitory concentration required to reduce herpes simplex virus type 2 (HSV-2) strain Lyons induced cytopathogenicity by 50%.; type: functional; details: Homo sapiens; in short: as §1
HEL [28] = experiment: Tested for the cytotoxic concentration, required to reduce cell growth by 50% in human embryonic lung (HEL) cells.; type: functional; in short: as §2
HEL [29] = experiment: Tested for the inhibitory concentration required to reduce cytomegalovirus (CMV) strain Davis plaque formation by 50%.; type: functional, cell-based; details: Homo sapiens; in short: as §2
HEL [30] = experiment: Tested for the inhibitory concentration required to reduce thymidine kinase deficient Varicella-Zoster virus (TK- VZV) strain YS/R plaque formation by 50%.; type: functional, cell-based; details: Homo sapiens
HEL [31] = experiment: Tested for the inhibitory concentration required to reduce TK+ Varicella-Zoster virus (TK+ VZV) strain YS plaque formation by 50%; type: functional, cell-based; details: Homo sapiens
Mus musculus = organism: Mus musculus; experiment: Inhibition constant assumed to reflect the affinity for the transport site in mouse erythrocytes; type: functional
In short: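 Thymidine influx competition in erythrocytes from male B6D2F1 mice, 10% hematocrit in buffered saline, room temperature. [methyl-3H]thymidine at 0.1, 0.2, 0.5 and 1 mM, alone or with inhibitor at 0.053–1.05 mM. Influx stopped after 3 s with NBMPR. Pellets extracted in 5% perchloric acid and counted by scintillation. Zero-time trapping subtracted. Duplicate samples. Ki from Dixon plot.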

HEL [32] = experiment: Tested for the 50% inhibitory concentration required to reduce TK+ Varicella-Zoster virus (TK+ VZV) strain YS plaque formation by 50%; type: functional, cell-based; details: Homo sapiens; in short: as §2
E6SM [33] = experiment: as §3; type: functional; details: Homo sapiens; in short: as §1; remark: listed apart in the source

SMILES	MIC (E6SM [12]) [mg/L]	MIC (E6SM [15]) [mg/L]	IC50 (HEL [16]) [mg/L]	IC50 (HEL [17]) [mg/L]	MCC (E6SM [18]) [µg/mL]	MIC (E6SM [19]) [mg/L]	MIC (E6SM [20]) [mg/L]	MIC (E6SM [21]) [mg/L]	MIC (E6SM [22]) [mg/L]	MIC (E6SM [23]) [mg/L]	MIC (E6SM [25]) [mg/L]	IC50 (HEL [26]) [mg/L]	MIC (E6SM [27]) [mg/L]	CC50 (HEL [28]) [mg/L]	IC50 (HEL [29]) [mg/L]	IC50 (HEL [30]) [mg/L]	also measured
Nc1ncc2ncn(C3COC(CO)C(O)C3)c2n1 (stereo unspecified)	> 200																MIC (E6SM [1]): 20 mg/L (≈ 75.4 µM); CC50 (HEL [2]): 140 mg/L (≈ 528 µM); IC50 (HEL [3]): 100 mg/L (≈ 377 µM); MIC (E6SM [4]): 150 mg/L (≈ 565 µM); IC50 (HEL [5]): > 50 mg/L; MIC (E6SM [6]): > 200 mg/L; MCC (E6SM [7]): > 400 µg/mL; IC50 (HEL [8]): 80 mg/L (≈ 302 µM); IC50 (HEL [9]): 60 mg/L (≈ 226 µM); IC50 (HEL [10]): > 50 mg/L; IC50 (HEL [11]): 90 mg/L (≈ 339 µM); MIC (E6SM [13]): 20 mg/L (≈ 75.4 µM); MIC (E6SM [14]): 70 mg/L (≈ 264 µM)
O=c1[nH]c(=O)n([C@H]2C[C@H](O)[C@@H](CO)O2)cc1/C=C/Br [BRIVUDINE]	> 200	70 (≈ 210 µM)	8 (≈ 24 µM)	> 100	> 400	0.004 (≈ 0.012 µM)	40 (≈ 120 µM)	> 200	0.2 (≈ 0.6 µM)	0.004 (≈ 0.012 µM)	2 (≈ 6 µM)	0.0007 (≈ 0.0021 µM)	70 (≈ 210 µM)	> 50	> 100	30 (≈ 90.1 µM)	MIC (E6SM [24]): 300 mg/L (≈ 901 µM); IC50 (HEL [31]): 0.0015 mg/L (≈ 0.0045 µM); Ki (Mus musculus): 23 µM
O=c1[nH]c(=O)n([C@H]2C[C@H](O)[C@@H](CO)O2)cc1I [IDOXURIDINE]	> 400	10 (≈ 28.2 µM)	4 (≈ 11.3 µM)	20 (≈ 56.5 µM)	> 400	0.2 (≈ 0.565 µM)	40 (≈ 113 µM)	0.2 (≈ 0.565 µM)	1 (≈ 2.82 µM)	0.2 (≈ 0.565 µM)	0.7 (≈ 1.98 µM)	0.17 (≈ 0.48 µM)	0.2 (≈ 0.565 µM)	> 50	> 50	4 (≈ 11.3 µM)	IC50 (HEL [32]): 0.4 mg/L (≈ 1.13 µM); MIC (E6SM [33]): 0.2 mg/L (≈ 0.565 µM)
